Results published in ChEMBL document CHEMBL1759916, “Bicyclo[2.2.2]octyltriazole inhibitors of 11β-hydoxysteroid dehydrogenase type 1. Pharmacological agents for the treatment of metabolic syndrome” (Bioorg Med Chem Lett, 2011).

How the values were obtained:
[1] = system: Mus musculus; assay: Inhibition of 11beta-HSD1 in ICR mouse assessed as inhibition of conversion of [3H]-cortisone to [3H]-cortisol at 10 mg/kg, po administered 16 hrs before [3H]-cortisone challenge; assay type: functional
In short: (§1)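 Mouse pharmacodynamic model. Compound given 10 mg/kg PO, then 3H-cortisone by tail vein injection 1, 4 or 16 h after dosing. […] Plasma compound levels were measured after the PD studies.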

[2] = system: Mus musculus; assay: Inhibition of 11beta-HSD1 in ICR mouse assessed as inhibition of conversion of [3H]-cortisone to [3H]-cortisol at 10 mg/kg, po administered 4 hrs before [3H]-cortisone challenge; assay type: functional; in short: as §1
[3] = target: T1, 11-beta-hydroxysteroid dehydrogenase type 2 (Mus musculus, UniProt P51661); assay: Inhibition of mouse 11beta-HSD2 expressed in CHO-K1 cells assessed as conversion of [3H]-cortisol to [3H]-cortisone by scintillation proximity assay; assay type: cell-based
T1 sequence (P51661 whole entry): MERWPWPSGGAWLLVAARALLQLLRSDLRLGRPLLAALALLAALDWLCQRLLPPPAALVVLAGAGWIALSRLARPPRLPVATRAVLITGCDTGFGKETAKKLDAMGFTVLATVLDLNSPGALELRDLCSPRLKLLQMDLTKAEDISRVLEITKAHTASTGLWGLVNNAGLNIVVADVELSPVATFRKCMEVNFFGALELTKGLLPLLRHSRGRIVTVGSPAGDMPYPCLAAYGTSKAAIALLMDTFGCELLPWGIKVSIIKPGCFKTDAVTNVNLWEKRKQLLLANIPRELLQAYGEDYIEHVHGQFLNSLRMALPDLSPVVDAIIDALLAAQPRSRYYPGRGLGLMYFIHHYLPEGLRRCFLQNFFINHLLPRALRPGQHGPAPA
In short: (§2)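 Scintillation proximity assay (SPA). IC50 values are the average of two determinations.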

[4] = target: T2, 11-beta-hydroxysteroid dehydrogenase type 2 (Homo sapiens, UniProt P80365); assay: Inhibition of human 11beta-HSD2 expressed in CHO-K1 cells assessed as conversion of [3H]-cortisol to [3H]-cortisone by scintillation proximity assay; assay type: cell-based
T2 sequence (P80365 whole entry): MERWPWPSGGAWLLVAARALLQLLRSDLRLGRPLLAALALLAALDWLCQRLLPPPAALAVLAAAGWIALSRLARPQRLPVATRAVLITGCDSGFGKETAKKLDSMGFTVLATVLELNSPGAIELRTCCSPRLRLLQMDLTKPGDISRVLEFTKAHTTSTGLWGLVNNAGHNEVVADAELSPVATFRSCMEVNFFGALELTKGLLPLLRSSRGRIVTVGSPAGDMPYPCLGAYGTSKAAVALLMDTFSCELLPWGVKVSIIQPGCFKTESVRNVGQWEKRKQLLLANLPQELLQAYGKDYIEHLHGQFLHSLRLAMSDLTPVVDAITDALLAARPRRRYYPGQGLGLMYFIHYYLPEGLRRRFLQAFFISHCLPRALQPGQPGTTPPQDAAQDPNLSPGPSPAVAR

[5] = target: 11-beta-hydroxysteroid dehydrogenase 1 (Mus musculus, UniProt P50172); assay: Inhibition of mouse 11beta-HSD1 expressed in CHO-K1 cells assessed as conversion of [3H]-cortisone to [3H]-cortisol by scintillation proximity assay; assay type: cell-based
[6] = target: 11-beta-hydroxysteroid dehydrogenase 1 (Homo sapiens, UniProt P28845); assay: Inhibition of human 11beta-HSD1 expressed in CHO-K1 cells assessed as conversion of [3H]-cortisone to [3H]-cortisol by scintillation proximity assay; assay type: cell-based; in short: as §2
[7] = Clearance in C57 mouse at 2 mg/kg, iv; assay type: ADME, organism-based; design: dose 2 mg/kg, route intravenous; details: in vivo
In short: (§3)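 Mouse PK from 2 mg/kg IV and 10 mg/kg oral dosing. The PO AUC is reported normalized to dose.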

[8] = Bioavailability in C57 mouse at 2 mg/kg, iv and 10 mg/kg, po; assay type: ADME, organism-based; details: in vivo; in short: as §3
[9] = system: Mus musculus; assay: Inhibition of 11beta-HSD1 in ICR mouse assessed as inhibition of conversion of [3H]-cortisone to [3H]-cortisol at 10 mg/kg, po administered 1 hr before [3H]-cortisone challenge; assay type: functional; in short: as §1

11-beta-hydroxysteroid dehydrogenase 1 (Homo sapiens, UniProt P28845), sequence (P28845 whole entry): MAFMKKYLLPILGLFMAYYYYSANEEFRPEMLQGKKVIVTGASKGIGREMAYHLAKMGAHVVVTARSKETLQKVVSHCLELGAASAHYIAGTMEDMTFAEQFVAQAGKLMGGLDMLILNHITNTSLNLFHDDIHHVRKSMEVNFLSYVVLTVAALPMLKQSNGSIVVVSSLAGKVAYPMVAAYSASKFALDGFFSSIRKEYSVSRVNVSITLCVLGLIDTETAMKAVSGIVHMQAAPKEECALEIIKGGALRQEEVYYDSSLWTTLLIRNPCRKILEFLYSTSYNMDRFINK
11-beta-hydroxysteroid dehydrogenase 1 (Mus musculus, UniProt P50172), sequence (P50172 whole entry): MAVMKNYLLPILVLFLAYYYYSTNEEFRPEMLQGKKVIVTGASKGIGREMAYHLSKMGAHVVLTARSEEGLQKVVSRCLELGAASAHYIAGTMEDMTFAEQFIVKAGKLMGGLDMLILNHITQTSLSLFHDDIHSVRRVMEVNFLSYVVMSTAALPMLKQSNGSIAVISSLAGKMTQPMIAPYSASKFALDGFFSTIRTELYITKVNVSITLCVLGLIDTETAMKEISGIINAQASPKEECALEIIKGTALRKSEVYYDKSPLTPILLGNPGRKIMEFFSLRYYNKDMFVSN

Row | IC50 [3] [nM] | IC50 [4] [nM] | IC50 [5] [nM] | IC50 [6] [nM] | clearance [7] [mL/min/kg] | bioavailability [8] [%] | Structure (SMILES) | inhibition in vivo at 10 mg/kg [1] [%] | inhibition in vivo at 10 mg/kg [2] [%] | inhibition in vivo at 10 mg/kg [9] [%]
1 | > 4000 | > 4000 | – | – | – | – | CCS(=O)(=O)CCC12CCC(c3nnc(-c4ccccc4C)n3C)(CC1)CC2 | 30 | 86 | –
2 | > 4000 | > 4000 | 2 | 4 | – | – | CCOCC12CCC(c3nnc(-c4ccccc4C(F)(F)F)n3C)(CC1)CC2 | 3 | 44 | –
3 | > 4000 | 4000 | 1.3 | 1.2 | 21 | 25 | CC(=O)CCCC12CCC(c3nnc(-c4ccccc4C(F)(F)F)n3C)(CC1)CC2 | 32 | 90 | –
4 | > 4000 | > 4000 | > 4000 | 2800 | – | – | CCS(=O)(=O)CCC12CCC(c3nnc(-c4ccc(Cl)cc4)n3C)(CC1)CC2 | – | – | –
5 | > 4000 | > 4000 | 1.6 | 4.4 | – | – | Cn1c(-c2ccccc2C(F)(F)F)nnc1C12CCC(CCS(=O)(=O)c3ccccc3)(CC1)CC2 | 6 | 69 | –
6 | > 4000 | 4000 | 2 | 2 | – | – | COCCCCC12CCC(c3nnc(-c4ccccc4C(F)(F)F)n3C)(CC1)CC2 | 1 | 76 | –
7 | > 4000 | > 1000 | 1.7 | < 1 | 88 | 21 | CC(O)CCCC12CCC(c3nnc(-c4ccccc4C(F)(F)F)n3C)(CC1)CC2 (stereo not given) | – | 97 | –
8 | > 4000 | > 4000 | 2.4 | 3.2 | – | – | CCS(=O)(=O)CCCC12CCC(c3nnc(-c4ccccc4C(F)(F)F)n3C)(CC1)CC2 [MK-0736] | 63 | 92 | –
9 | > 4000 | > 4000 | < 1 | < 1 | 14 | 36 | Cn1c(-c2ccccc2C(F)(F)F)nnc1C12CCC(CCCC(C)(F)F)(CC1)CC2 | 94 | 99 | –
10 | > 4000 | > 4000 | – | 10 | – | – | CCS(=O)(=O)CCC12CCC(c3nnc(-c4ccccc4Br)n3C)(CC1)CC2 | 65 | 86 | –
11 | > 4000 | > 4000 | 4 | 30 | – | – | Cn1c(-c2ccccc2C(F)(F)F)nnc1C12CCC(CNS(C)(=O)=O)(CC1)CC2 | 27 | 73 | –
12 | > 4000 | 1300 | < 1 | < 1 | – | – | CC(F)CCCC12CCC(c3nnc(-c4ccccc4C(F)(F)F)n3C)(CC1)CC2 (stereo not given) | 51 | 96 | –
13 | > 4000 | > 4000 | 3.9 | 3.3 | – | – | CCSCCC12CCC(c3nnc(-c4ccccc4C(F)(F)F)n3C)(CC1)CC2 | 72 | 79 | –
14 | > 4000 | > 4000 | 6.3 | 5.4 | – | – | Cn1c(-c2ccccc2C(F)(F)F)nnc1C12CCC(CCS(=O)(=O)C(C)(C)C)(CC1)CC2 | 10 | 65 | –
15 | > 4000 | > 4000 | 2 | 1 | – | – | Cn1c(-c2ccccc2C(F)(F)F)nnc1C12CCC(COc3ccc(S(C)(=O)=O)cc3)(CC1)CC2 | 28 | 79 | –
16 | > 4000 | > 4000 | – | 7.5 | – | – | CCS(=O)(=O)CCC12CCC(c3nnc(-c4ccccc4Cl)n3C)(CC1)CC2 | 74 | 87 | –

Row | IC50 [3] [nM] | IC50 [4] [nM] | IC50 [5] [nM] | IC50 [6] [nM] | clearance [7] [mL/min/kg] | bioavailability [8] [%] | Structure (SMILES) | inhibition in vivo at 10 mg/kg [1] [%] | inhibition in vivo at 10 mg/kg [2] [%] | inhibition in vivo at 10 mg/kg [9] [%]
17 | > 4000 | > 4000 | 2.2 | 6.1 | – | – | Cn1c(-c2ccccc2C(F)(F)F)nnc1C12CCC(CCS(=O)(=O)C(F)(F)F)(CC1)CC2 | 78 | 81 | –
18 | > 4000 | > 4000 | 4.1 | 11 | – | – | Cn1c(-c2ccccc2C(F)(F)F)nnc1C12CCC(CCS(C)(=O)=O)(CC1)CC2 | 63 | 96 | –
19 | – | – | 19 | 35 | – | – | CC(O)CCCC12CCC(c3nnc4n3CCCCCC4)(CC1)CC2 (stereo not given) | – | 41 | 67
20 | – | – | 4 | – | – | – | CCS(=O)(=O)CC12CCC(c3nnc(-c4ccccc4C(F)(F)F)n3C)(CC1)CC2 | 80 | 94 | –
21 | > 4000 | > 4000 | 6.7 | 5.1 | – | – | CCCS(=O)(=O)CCC12CCC(c3nnc(-c4ccccc4C(F)(F)F)n3C)(CC1)CC2 | 47 | 89 | –
22 | > 4000 | > 4000 | 1 | 8.1 | – | – | CCCS(=O)(=O)NCC12CCC(c3nnc(-c4ccccc4C(F)(F)F)n3C)(CC1)CC2 | 7 | 93 | –
23 | > 4000 | > 4000 | 3 | 2.8 | – | – | CCS(=O)(=O)CCC12CCC(c3nnc(-c4ccc(O)cc4Cl)n3C)(CC1)CC2 | 14 | 26 | –
24 | > 4000 | > 4000 | 1.8 | 1.6 | – | – | CCS(=O)(=O)CCCCC12CCC(c3nnc(-c4ccccc4C(F)(F)F)n3C)(CC1)CC2 | 58 | 90 | –
25 | > 4000 | > 4000 | 1100 | 900 | – | – | CCS(=O)(=O)CCC12CCC(c3nnc(-c4cccc(Cl)c4)n3C)(CC1)CC2 | – | – | –
26 | > 4000 | 1300 | – | 1.8 | 273 | 20 | CCCCCC12CCC(c3nnc(-c4ccccc4C(F)(F)F)n3C)(CC1)CC2 | – | 98 | –
27 | > 4000 | 1600 | 1.5 | 3.7 | – | – | Cn1c(-c2ccccc2C(F)(F)F)nnc1C12CCC(CCS(=O)(=O)CC(F)(F)F)(CC1)CC2 | 67 | 74 | –
28 | > 4000 | > 4000 | 10 | 4.1 | – | – | CC[S+]([O-])CCC12CCC(c3nnc(-c4ccccc4C(F)(F)F)n3C)(CC1)CC2 (stereo not given) | 72 | 90 | –
29 | > 4000 | > 4000 | – | – | – | – | CCS(=O)(=O)CCC12CCC(c3nnc(-c4ccccc4F)n3C)(CC1)CC2 | – | – | –
30 | > 4000 | > 4000 | 3.6 | 4.1 | – | – | CC(C)S(=O)(=O)CCC12CCC(c3nnc(-c4ccccc4C(F)(F)F)n3C)(CC1)CC2 | 59 | 88 | –
31 | > 4000 | > 4000 | 1.8 | 5.5 | – | – | Cn1c(-c2ccccc2C(F)(F)F)nnc1C12CCC(CCS(=O)(=O)c3ccc(F)cc3)(CC1)CC2 | 2 | 63 | –
32 | > 4000 | > 4000 | 2.9 | 20 | – | – | CCS(=O)(=O)NCC12CCC(c3nnc(-c4ccccc4C(F)(F)F)n3C)(CC1)CC2 | 50 | 95 | –
